Source: ChEMBL document CHEMBL1131049, “Antiviral activities of methylated nordihydroguaiaretic acids. 2. Targeting herpes simplex virus replication by the mutation insensitive transcription inhibitor tetra-O-methyl-NDGA” (J Med Chem, 1998)
Several values for one entry are separate records, joined by “and”; a condition that tells them apart may be missing. Identical values can stand only once.

Experiments:
Vero [1] = experiment: Comparative Potency (IC50s) at HSV-1 passage 8 in vero cells; type: functional, cell-based; details: Chlorocebus sabaeus
Procedure, shortened: (§1)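 Vero cells infected with 100 TCID50 of HSV-1 (Sm44) or HSV-2 (Sav); compound in DMSO diluted in medium and added 2 h post-infection, triplicates per concentration. Passaging: virus recovered from cultures at the IC50 infected fresh Vero cells, and the IC50 was redetermined each passage.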

[2] = Ralative safety was expressed as Selective index (TC50/IC50) at HSV-1 passage 9 in vero cells; type: functional
Procedure, shortened: (§2)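 SI = TC50/IC50 per passage. IC50 comes from serial passage of HSV-1 Sm44 or HSV-2 Sav in Vero cells (100 TCID50, drug added 2 h p.i., CPE read-out, triplicates). TC50 comes from uninfected Vero cells by a tetrazolium viability assay, run three times in triplicate and averaged.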

Vero [3] = experiment: Comparative Potency (IC50s) at HSV-1 passage 4 in vero cells; type: functional, cell-based; details: Chlorocebus sabaeus; procedure, shortened: as §1
[4] = Ralative safety was expressed as Selective index (TC50/IC50) at HSV-2 passage 2 in vero cells; type: functional; procedure, shortened: as §2
Vero [5] = experiment: Comparative Potency (IC50s) at HSV-2 passage 4 in vero cells; type: functional, cell-based; details: Chlorocebus sabaeus; procedure, shortened: as §1
Vero [6] = experiment: Comparative Potency (IC50s) at HSV-1 passage 6 in vero cells; type: functional, cell-based; details: Chlorocebus sabaeus; procedure, shortened: as §1
Vero [7] = experiment: Comparative Potency (IC50s) at HSV-2 passage 2 in vero cells; type: functional, cell-based; details: Chlorocebus sabaeus; procedure, shortened: as §1
[8] = Ralative safety was expressed as Selective index (TC50/IC50) at HSV-1 passage 3 in vero cells; type: functional; procedure, shortened: as §2
[9] = Ralative safety was expressed as Selective index (TC50/IC50) at HSV-2 passage 1 in vero cells; type: functional; procedure, shortened: as §2
[10] = Ralative safety was expressed as Selective index (TC50/IC50) at HSV-1 passage 7 in vero cells; type: functional; procedure, shortened: as §2
Vero [11] = experiment: Comparative Potency (IC50s) at HSV-1 passage 2 in vero cells; type: functional, cell-based; details: Chlorocebus sabaeus; procedure, shortened: as §1
Vero [12] = experiment: Comparative Potency (IC50s) at HSV-2 passage 1 in vero cells; type: functional, cell-based; details: Chlorocebus sabaeus; procedure, shortened: as §1
[13] = Ralative safety was expressed as Selective index (TC50/IC50) at HSV-1 passage 8 in vero cells; type: functional; procedure, shortened: as §2
[14] = Ralative safety was expressed as Selective index (TC50/IC50) at HSV-1 passage 4 in vero cells; type: functional; procedure, shortened: as §2
[15] = Ralative safety was expressed as Selective index (TC50/IC50) at HSV-2 passage 3 in vero cells; type: functional; procedure, shortened: as §2
Vero [16] = experiment: Comparative Potency (IC50s) at HSV-1 passage 5 in vero cells; type: functional, cell-based; details: Chlorocebus sabaeus; procedure, shortened: as §1
Vero [17] = experiment: Comparative Potency (IC50s) at HSV-1 passage 3 in vero cells; type: functional, cell-based; details: Chlorocebus sabaeus; procedure, shortened: as §1
Vero [18] = experiment: Comparative Potency (IC50s) at HSV-2 passage 3 in vero cells; type: functional, cell-based; details: Chlorocebus sabaeus; procedure, shortened: as §1
[19] = Ralative safety was expressed as Selective index (TC50/IC50) at HSV-1 passage 6 in vero cells; type: functional; procedure, shortened: as §2
[20] = Ralative safety was expressed as Selective index (TC50/IC50) at HSV-1 passage 10 in vero cells; type: functional; procedure, shortened: as §2
Vero [21] = experiment: Comparative Potency (IC50s) at HSV-1 passage 9 in vero cells; type: functional, cell-based; details: Chlorocebus sabaeus; procedure, shortened: as §1
[22] = Ralative safety was expressed as Selective index (TC50/IC50) at HSV-1 passage 2 in vero cells; type: functional; procedure, shortened: as §2
Vero [23] = experiment: Comparative Potency (IC50s) at HSV-1 passage 7 in vero cells; type: functional, cell-based; details: Chlorocebus sabaeus; procedure, shortened: as §1
[24] = Ralative safety was expressed as Selective index (TC50/IC50) at HSV-1 passage 1 in vero cells; type: functional; procedure, shortened: as §2
[25] = Ralative safety was expressed as Selective index (TC50/IC50) at HSV-1 passage 5 in vero cells; type: functional; procedure, shortened: as §2
[26] = Ralative safety was expressed as Selective index (TC50/IC50) at HSV-2 passage 4 in vero cells; type: functional; procedure, shortened: as §2
Mus musculus [27] = experiment: Percent Change in body weight of 5 mice when intraperitoneally administered daily once for 1 day at dose 300 mg/kg; type: functional; details: route intraperitoneal
[28] = Mortality in 5 mice when intraperitoneally administered daily twice for 5 days at dose 50 mg/kg; type: ADME, organism-based; design: dose 50 mg/kg, route intraperitoneal; details: mouse, in vivo, ip, 120 h
[29] = Relative safety was expressed as Selective index (TC50/IC50) at HSV-1 passage 2 in vero cells; type: functional; procedure, shortened: as §2
[30] = Mortality in 5 mice when intraperitoneally administered daily once for 7 days at dose 100 mg/kg; type: ADME, organism-based; design: dose 100 mg/kg, route intraperitoneal; details: mouse, in vivo, ip, 168 h
[31] = Relative safety was expressed as Selective index (TC50/IC50) at HSV-1 passage 10 in vero cells; type: functional; procedure, shortened: as §2
Mus musculus [32] = experiment: Percent Change in body weight of 5 mice when intraperitoneally administered daily once for 7 days at dose 50 mg/kg; type: functional; details: route intraperitoneal
[33] = Mortality in 5 mice when intraperitoneally administered daily once for 7 days at dose 50 mg/kg; type: ADME, organism-based; design: dose 50 mg/kg, route intraperitoneal; details: mouse, in vivo, ip, 168 h
[34] = Relative safety was expressed as Selective index (TC50/IC50) at HSV-1 passage 5 in vero cells; type: functional; procedure, shortened: as §2
[35] = Relative safety was expressed as Selective index (TC50/IC50) at HSV-2 passage 1 in vero cells; type: functional; procedure, shortened: as §2
[36] = Relative safety was expressed as Selective index (TC50/IC50) at HSV-1 passage 1 in vero cells; type: functional; procedure, shortened: as §2
Vero [37] = experiment: Comparative Potency (IC50s) at HSV-1 passage 10 in vero cells; type: functional, cell-based, Chlorocebus sabaeus; procedure, shortened: as §1
[38] = Relative safety was expressed as Selective index (TC50/IC50) at HSV-1 passage 8 in vero cells; type: functional; procedure, shortened: as §2
[39] = Relative safety was expressed as Selective index (TC50/IC50) at HSV-1 passage 9 in vero cells; type: functional; procedure, shortened: as §2
[40] = Relative safety was expressed as Selective index (TC50/IC50) at HSV-2 passage 4 in vero cells; type: functional; procedure, shortened: as §2
[41] = Relative safety was expressed as Selective index (TC50/IC50) at HSV-2 passage 2 in vero cells; type: functional; procedure, shortened: as §2
[42] = Relative safety was expressed as Selective index (TC50/IC50) at HSV-2 passage 3 in vero cells; type: functional; procedure, shortened: as §2
[43] = Relative safety was expressed as Selective index (TC50/IC50) at HSV-1 passage 7 in vero cells; type: functional; procedure, shortened: as §2
[44] = Relative safety was expressed as Selective index (TC50/IC50) at HSV-1 passage 4 in vero cells; type: functional; procedure, shortened: as §2
[45] = Relative safety was expressed as Selective index (TC50/IC50) at HSV-1 passage 6 in vero cells; type: functional; procedure, shortened: as §2
[46] = Mortality in 5 mice when intraperitoneally administered daily once for 7 days at dose 25 mg/kg; type: ADME, organism-based; design: dose 25 mg/kg, route intraperitoneal; details: mouse, in vivo, ip, 168 h
[47] = Relative safety was expressed as Selective index (TC50/IC50) at HSV-1 passage 3 in vero cells; type: functional; procedure, shortened: as §2

Nc1nc2c(ncn2COCCO)c(=O)[nH]1 [ACYCLOVIR] gave an IC50 (Vero [1]) of 444 µM, a Selectivity index [2] of 11 and an IC50 (Vero [3]) of 138 µM. The Selectivity index [4] was 100, the IC50 (Vero [5]) was > 88.8 µM and the IC50 (Vero [6]) was 131 µM. The IC50 (Vero [7]) was > 44.4 µM, the Selectivity index [8] was 50 and the Selectivity index [9] was 667. The Selectivity index [10] was 23, the IC50 (Vero [11]) was 37.8 µM and the IC50 (Vero [12]) was 6.66 µM. For the same compound, the Selectivity index [13] was 23, the Selectivity index [14] was 32 and the Selectivity index [15] was 70. For the same compound, the IC50 (Vero [16]) was 111 µM, the IC50 (Vero [17]) was > 88.8 µM and the IC50 (Vero [18]) was 62.8 µM. It also gave a Selectivity index [19] of 34, a Selectivity index [20] of 10 and an IC50 (Vero [21]) of 379 µM. For the same compound, the Selectivity index [22] was 117, the IC50 (Vero [23]) was 190 µM and the Selectivity index [24] was 589. For the same compound, the Selectivity index [25] was 40 and the Selectivity index [26] was 50.

COc1ccc(C[C@@H](C)[C@@H](C)Cc2ccc(OC)c(OC)c2)cc1OC [TERAMEPROCOL] showed an IC50 (Vero [1]) of 9.91 µM, a Change (Mus musculus [27]) of -2.66% and a Mortality [28] of 1. For the same compound, the IC50 (Vero [3]) was 5.97 µM, the Selectivity index [29] was 36.4 and the IC50 (Vero [5]) was 11.1 µM. The IC50 (Vero [6]) was 6.98 µM, the IC50 (Vero [7]) was 11.1 µM and the Mortality [30] was 0. For the same compound, the Selectivity index [31] was 33.5, the Change (Mus musculus [32]) was -2.8% and the Mortality [33] was 0. For the same compound, the Selectivity index [34] was 24.7, the Selectivity index [35] was 38.3 and the IC50 (Vero [11]) was 4.4 µM. For the same compound, the IC50 (Vero [12]) was 4.18 µM, the Selectivity index [36] was 13.7 and the IC50 (Vero [37]) was 11.7 µM and 4.47 µM. The Selectivity index [38] was 16.1, the IC50 (Vero [16]) was 6.48 µM and the IC50 (Vero [17]) was 8.24 µM. The IC50 (Vero [18]) was 11.1 µM, the Selectivity index [39] was 18.1 and the IC50 (Vero [21]) was 8.82 µM. For the same compound, the Selectivity index [40] was 14.4, the Selectivity index [41] was 14.4 and the IC50 (Vero [23]) was 6.98 µM. For the same compound, the Selectivity index [42] was 14.4, the Selectivity index [43] was 22.9 and the Selectivity index [44] was 26.8. For the same compound, the Selectivity index [45] was 22.9, the Mortality [46] was 0 and the Selectivity index [47] was 19.4.
